Laboratory results as given in ChEMBL document CHEMBL3758079, “Design, synthesis and biological evaluation of chalconyl blended triazole allied organosilatranes as giardicidal and trichomonacidal agents” (Eur J Med Chem, 2016).

Assays:
Giardia intestinalis = assay: Antiparasitic activity against Giardia lamblia Portland 1 after 48 hrs by MTT assay; type: functional, organism-based; conditions: Giardia duodenalis, Portland 1, 48 h
In short: (§1)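 Trophozoite cultures grown in 96-well plates at 37 °C for 24 h, then serial two-fold dilutions (0.9-15 μg/cm³) added from DMSO stocks, 0.5% DMSO as 100%-growth control. Incubated 48 h, then MTT 4 h at 37 °C in dark. Dissolved in DMSO, A570 read. IC50 from sigmoid dose-response. Run in duplicate, three independent experiments in triplicate.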

Trichomonas vaginalis = assay: Antiparasitic activity against Trichomonas vaginalis 162 after 48 hrs by MTT assay; type: functional, organism-based; conditions: Trichomonas vaginalis, 162, 48 h; in short: as §1
[1] = Cytotoxicity against human HeLa cells after 18 hrs by MTT assay; type: cell-based
In short: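 Cells (5×10^4/well) seeded in RPMI-1640 with 10% FBS, overnight at 37 °C. Compounds added at 100 to 1.56 µM for 18 h at 37 °C. MTT (5 mg/ml in PBS) added for 3-4 h, formazan dissolved in DMSO. CC50 is the concentration giving 50% growth inhibition relative to untreated cells.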

[2] = Selectivity index, ratio of CC50 for HEK293 cells to IC50 for Trichomonas vaginalis 162; type: functional
[3] = Selectivity index, ratio of CC50 for human HeLa cells to IC50 for Trichomonas vaginalis 162; type: functional
[4] = Cytotoxicity against HEK293 cells after 18 hrs by MTT assay; type: cell-based; conditions: human
[5] = Selectivity index, ratio of CC50 for HEK293 cells to IC50 for Giardia lamblia Portland 1; type: functional
[6] = Selectivity index, ratio of CC50 for human HeLa cells to IC50 for Giardia lamblia Portland 1; type: functional

Compound | IC50 (Giardia intestinalis) [µM] | IC50 (Trichomonas vaginalis) [µM] | CC50 at 18 h [1] [µM] | Ratio CC50/IC50 [2] | Ratio CC50/IC50 [3] | CC50 at 18 h [4] [µM] | Ratio CC50/IC50 [5] | Ratio CC50/IC50 [6]
O=C(/C=C/c1ccc(Cl)cc1)c1ccccc1OCc1cn(CCC[Si]23OCCN(CCO2)CCO3)nn1 | 33.9 | 22.3 | – | – | – | – | – | –
Cc1ncc([N+](=O)[O-])n1CCO [METRONIDAZOLE] | 62.5 | 55.9 | – | – | – | – | – | –
COc1ccc(/C=C/C(=O)c2cccc(OCc3cn(CCC[Si]45OCCN(CCO4)CCO5)nn3)c2)c(OC)c1 | 43.9 | 43.8 | – | – | – | – | – | –
COc1ccc(/C=C/C(=O)c2cccc(OCc3cn(CCC[Si]45OCCN(CCO4)CCO5)nn3)c2)cc1 | – | 30.3 | 203 | 8.81 | 6.7 | 267 | – | –
O=C(/C=C/c1ccc(Cl)cc1)c1cccc(OCc2cn(CCC[Si]34OCCN(CCO3)CCO4)nn2)c1 | 78.5 | 55.7 | – | – | – | – | – | –
O=C(/C=C/c1ccc(Cl)cc1)c1ccc(OCc2cn(CCC[Si]34OCCN(CCO3)CCO4)nn2)cc1 | 33.1 | 21.9 | – | – | – | – | – | –
O=C(/C=C/c1ccccc1)c1ccccc1OCc1cn(CCC[Si]23OCCN(CCO2)CCO3)nn1 | 28.1 | 23.3 | 238 | 8.94 | 10.23 | 208 | 7.41 | 8.48
COc1ccc(/C=C/C(=O)c2ccccc2OCc2cn(CCC[Si]34OCCN(CCO3)CCO4)nn2)c(OC)c1 | 35.4 | 22.1 | – | – | – | – | – | –
Cc1ccc(/C=C/C(=O)c2ccc(OCc3cn(CCC[Si]45OCCN(CCO4)CCO5)nn3)cc2)cc1 | 33.2 | 24.8 | 189 | 7.97 | 7.61 | 198 | 5.95 | 5.68
Cc1ccc(/C=C/C(=O)c2ccccc2OCc2cn(CCC[Si]34OCCN(CCO3)CCO4)nn2)cc1 | 48 | 50 | – | – | – | – | – | –
COc1ccccc1/C=C/C(=O)c1cccc(OCc2cn(CCC[Si]34OCCN(CCO3)CCO4)nn2)c1 | 43.7 | 43.1 | – | – | – | – | – | –
Cc1ccc(/C=C/C(=O)c2cccc(OCc3cn(CCC[Si]45OCCN(CCO4)CCO5)nn3)c2)cc1 | 131 | 101 | – | – | – | – | – | –
O=C(/C=C/c1ccccc1)c1ccc(OCc2cn(CCC[Si]34OCCN(CCO3)CCO4)nn2)cc1 | 59.7 | 27.2 | – | – | – | – | – | –
COc1ccccc1/C=C/C(=O)c1ccc(OCc2cn(CCC[Si]34OCCN(CCO3)CCO4)nn2)cc1 | 40.9 | 22.7 | – | – | – | – | – | –
COc1ccc(/C=C/C(=O)c2ccc(OCc3cn(CCC[Si]45OCCN(CCO4)CCO5)nn3)cc2)c(OC)c1 | 31.9 | 22.9 | – | – | – | – | – | –
O=C(/C=C/c1ccccc1)c1cccc(OCc2cn(CCC[Si]34OCCN(CCO3)CCO4)nn2)c1 | 81 | 65.6 | – | – | – | – | – | –
COc1ccc(/C=C/C(=O)c2ccccc2OCc2cn(CCC[Si]34OCCN(CCO3)CCO4)nn2)c(OC)c1OC | – | 21.3 | 232 | 13.39 | 10.92 | 285 | – | –
COc1ccccc1/C=C/C(=O)c1ccccc1OCc1cn(CCC[Si]23OCCN(CCO2)CCO3)nn1 | – | 23.8 | – | – | – | – | – | –
COc1ccc(/C=C/C(=O)c2ccc(OCc3cn(CCC[Si]45OCCN(CCO4)CCO5)nn3)cc2)cc1 | 54.9 | 21.6 | – | – | – | – | – | –
COc1ccc(/C=C/C(=O)c2cccc(OCc3cn(CCC[Si]45OCCN(CCO4)CCO5)nn3)c2)c(OC)c1OC | 19.6 | 42.1 | 340 | 7.79 | 8.07 | 328 | 16.74 | 17.36
COc1ccc(/C=C/C(=O)c2ccc(OCc3cn(CCC[Si]45OCCN(CCO4)CCO5)nn3)cc2)c(OC)c1OC | 30.2 | 18.2 | 227 | 14.78 | 12.46 | 270 | 8.94 | 7.53
COc1ccc(/C=C/C(=O)c2ccccc2OCc2cn(CCC[Si]34OCCN(CCO3)CCO4)nn2)cc1 | 32.2 | 26.7 | – | – | – | – | – | –
